Each structure is given as a SMILES string.

The target of assay [1] is Cannabinoid receptor 2 (Homo sapiens, UniProt P34972). Put plainly: Displacement of [3H]CP-55940 from human CB2 receptor expressed in HEK293 cell membranes. In short, it runs like this: (§1)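 Competition binding against [3H]CP-55,940. CB1 came from rat brain membranes, and CB2 from membranes of HEK293 cells expressing mouse or human CB2. Curves were fitted by nonlinear regression to give IC50, and Ki was calculated from IC50. Each experiment was run in triplicate, and Ki values come from a single experiment.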
Cannabinoid receptor 2 (Homo sapiens, UniProt P34972), sequence (P34972 whole entry): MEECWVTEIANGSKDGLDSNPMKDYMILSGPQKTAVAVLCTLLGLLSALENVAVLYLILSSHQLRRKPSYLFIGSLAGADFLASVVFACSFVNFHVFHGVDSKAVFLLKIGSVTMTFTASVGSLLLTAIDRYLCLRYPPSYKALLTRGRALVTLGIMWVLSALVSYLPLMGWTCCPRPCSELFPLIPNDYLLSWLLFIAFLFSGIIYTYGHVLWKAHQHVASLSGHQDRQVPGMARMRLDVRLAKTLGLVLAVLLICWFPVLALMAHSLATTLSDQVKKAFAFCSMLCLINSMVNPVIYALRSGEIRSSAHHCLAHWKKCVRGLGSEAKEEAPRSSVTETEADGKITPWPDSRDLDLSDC
(In general: Loss of bound radioactivity is the signal in a displacement assay; it reports binding, not function.)

The target of assay [2] is Cannabinoid receptor 2 (Mus musculus, UniProt P47936). Description: Displacement of [3H]CP-55940 from mouse CB2 receptor expressed in HEK293 cell membranes. In short, it runs like this: as §1
Cannabinoid receptor 2 (Mus musculus, UniProt P47936), sequence (P47936 whole entry): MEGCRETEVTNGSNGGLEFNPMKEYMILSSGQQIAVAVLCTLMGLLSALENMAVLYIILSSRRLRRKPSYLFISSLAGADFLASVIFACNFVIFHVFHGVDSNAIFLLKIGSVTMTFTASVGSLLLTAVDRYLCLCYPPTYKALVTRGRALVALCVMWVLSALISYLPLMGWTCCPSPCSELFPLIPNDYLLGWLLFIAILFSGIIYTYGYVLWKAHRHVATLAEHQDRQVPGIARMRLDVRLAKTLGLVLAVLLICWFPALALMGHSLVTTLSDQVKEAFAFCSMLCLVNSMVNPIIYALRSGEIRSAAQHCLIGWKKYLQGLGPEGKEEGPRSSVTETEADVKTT
In the next assay the target is Cannabinoid receptor 1 (Rattus norvegicus, UniProt P20272). Put plainly: Displacement of [3H]CP-55940 from CB1 receptor in rat brain. It counts as tissue-based. The essentials: as §1
Cannabinoid receptor 1, sequence (P20272 whole entry): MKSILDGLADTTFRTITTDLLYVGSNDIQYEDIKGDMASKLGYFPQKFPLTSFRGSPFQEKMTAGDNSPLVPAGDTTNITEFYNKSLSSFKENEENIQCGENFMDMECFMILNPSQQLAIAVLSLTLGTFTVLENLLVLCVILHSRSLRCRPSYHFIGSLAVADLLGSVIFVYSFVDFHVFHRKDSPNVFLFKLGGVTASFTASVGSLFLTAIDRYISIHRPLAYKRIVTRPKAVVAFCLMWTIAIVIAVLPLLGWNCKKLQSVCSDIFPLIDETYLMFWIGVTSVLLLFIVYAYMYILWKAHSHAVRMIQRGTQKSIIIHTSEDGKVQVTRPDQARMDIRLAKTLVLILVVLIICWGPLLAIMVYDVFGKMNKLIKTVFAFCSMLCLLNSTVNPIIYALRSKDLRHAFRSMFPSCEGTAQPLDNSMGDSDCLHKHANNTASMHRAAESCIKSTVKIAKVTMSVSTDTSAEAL

As to `CC1=CC[C@@H]2[C@@H](C1)c1c(O)cc(C34CC5CC(CC(C5)C3)C4)cc1OC2(C)C`, at Cannabinoid receptor 2 [1] (hek293), the Ki result was “Not Active”.
`CC1(C)Oc2cc(C(=O)N3C4CC5CC3CC(C4)O5)cc(O)c2[C@@H]2C[C@@H](O)CC[C@H]21`: the inhibition constant (Ki) at Cannabinoid receptor 2 [1] (read-out: Ki) is 25 µM; on Cannabinoid receptor 2 [2] it was 8.6 µM; on Cannabinoid receptor 1, “Not Active”.
On the same counts, the results for `CC1(C)Oc2cc(CNC3C4CC5CC(C4)CC3C5)cc(O)c2[C@@H]2C[C@@H](O)CC[C@H]21` (some centres undefined) are 25 µM, 7.5 µM and “Not Active”.
Consider `CC1(C)Oc2cc(C34CC5CC(CC(C5)O3)C4)cc(O)c2[C@@H]2C[C@@H](O)CC[C@H]21`, for which the values for the Ki at Cannabinoid receptor 2 [1] (read-out: Ki), at Cannabinoid receptor 2 [2] and at Cannabinoid receptor 1 (read-out: Ki) were 1.3 µM, 0.54 µM and 0.55 µM, respectively.
On the same counts, the results for `CC1(C)Oc2cc(C(=O)NC3C4CC5CC(C4)CC3C5)cc(O)c2[C@@H]2C[C@@H](O)CC[C@H]21` (some centres undefined) are 15 µM, 3.7 µM and 100 µM.
As for `CC1(C)Oc2cc(C34CC5CC(CC(C5)O3)C4)cc(O)c2[C@@H]2C[C@H](O)CC[C@H]21`, the results for the Ki on Cannabinoid receptor 2 [1] (read-out: Ki), at Cannabinoid receptor 2 [2] and on Cannabinoid receptor 1 (read-out: Ki) were 0.019 µM, 0.018 µM and 0.023 µM, respectively.
On the same counts, the results for `CC1(C)Oc2cc(N3C4CC5CC3CC(C4)O5)cc(O)c2[C@@H]2C[C@@H](O)CC[C@H]21` are 14.9 µM, 17 µM and 22.4 µM.
On the same counts, the results for `CC1(C)Oc2cc(CNC3C4CC5CC(C4)CC3C5)cc(O)c2[C@@H]2C[C@H](O)CC[C@H]21` (some centres undefined) are 20 µM, 6.2 µM and 150 µM.
On the same counts, the results for `CC1(C)Oc2cc(C(=O)NC3C4CC5CC(C4)CC3C5)cc(O)c2[C@@H]2C[C@H](O)CC[C@H]21` (some centres undefined) are 2.7 µM, 1.2 µM and 15 µM.
For `CC1(C)Oc2cc(N3C4CC5CC3CC(C4)O5)cc(O)c2[C@@H]2C[C@H](O)CC[C@H]21`, the Ki at Cannabinoid receptor 2 [1] (read-out: Ki) is 1.8 µM; at Cannabinoid receptor 2 [2], 1.2 µM; at Cannabinoid receptor 1 (read-out: Ki), 1.8 µM.
For the compound `CC1(C)Oc2cc(CNC34CC5CC(CC(C5)C3)C4)cc(O)c2[C@@H]2C[C@@H](O)CC[C@H]21`, the Ki at Cannabinoid receptor 2 [1] (read-out: Ki) was 25 µM; at Cannabinoid receptor 2 [2] it was 5 µM; on Cannabinoid receptor 1 (read-out: Ki), 100 µM.
As to `CC1(C)Oc2cc(CNC34CC5CC(CC(C5)C3)C4)cc(O)c2[C@@H]2C[C@H](O)CC[C@H]21`, the values for the Ki on Cannabinoid receptor 2 [1] (read-out: Ki), on Cannabinoid receptor 2 [2] and at Cannabinoid receptor 1 (read-out: Ki) were 10 µM, 0.5 µM and 150 µM, respectively.
On the same counts, the results for `CC1(C)Oc2cc(C(=O)NC34CC5CC(CC(C5)C3)C4)cc(O)c2[C@@H]2C[C@H](O)CC[C@H]21` are 8.7 µM, 0.5 µM and 80 µM.
On the same counts, the results for `CC1(C)Oc2cc(CN3C4CC5CC3CC(C4)O5)cc(O)c2[C@@H]2C[C@@H](O)CC[C@H]21` are 5 µM, 7.5 µM and 125 µM.
Take `CC1(C)Oc2cc(C(=O)N3C4CC5CC3CC(C4)O5)cc(O)c2[C@@H]2C[C@H](O)CC[C@H]21`: the values for the Ki at Cannabinoid receptor 2 [1] (read-out: Ki), on Cannabinoid receptor 2 [2] and at Cannabinoid receptor 1 were 20 µM, 2.5 µM and “Not Active”, respectively.
With `CC1(C)Oc2cc(C(=O)NC34CC5CC(CC(C5)C3)C4)cc(O)c2[C@@H]2C[C@@H](O)CC[C@H]21`, the results for the Ki at Cannabinoid receptor 2 [1] (read-out: Ki), at Cannabinoid receptor 2 [2] and on Cannabinoid receptor 1 (read-out: Ki) were 35 µM, 7.5 µM and 375 µM, respectively.
On the same counts, the results for `CC1(C)Oc2cc(CN3C4CC5CC3CC(C4)O5)cc(O)c2[C@@H]2C[C@H](O)CC[C@H]21` are 15 µM, 8.7 µM and 10 µM.

What is called Ki is the dissociation constant of the complex between target and ligand, obtained from inhibition or displacement.

The record behind these values is ChEMBL document CHEMBL1212819, “Heteroadamantyl cannabinoids” (J Med Chem, 2010).
